Test results reported in publication PMC4407950 (Journal of Clinical Pharmacology, 2014).
Where two headings read alike, the source gives them in different places.

Tests used:
[1] = cited from earlier work
[2] = type: in vivo, human; settings: for AUC(0–∞), ratio of geometric least-squares means (90% confidence interval) / C24, ratio of geometric least-squares means (90% confidence interval) / Cmax, ratio of geometric least-squares means (90% confidence interval) / reduction of plasma dolutegravir AUC(0–∞) / reduction of plasma dolutegravir C24 / reduction of plasma dolutegravir Cmax: fasted; for Tmax: human, plasma, oral, median (range)
Summary of the method: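 Healthy adults were randomized to 2 cohorts of 4 treatments: test compound 50 mg single dose fasted, then with calcium supplement (1,200 mg) or iron supplement (324 mg) fasted, with a ~30% fat meal, or 2 h before the supplement fasted. Washout was ≥7 days. K2EDTA plasma was sampled predose to 48 h. Noncompartmental parameters were log-transformed and fitted by mixed model, giving geometric LS mean ratios with 90% CI.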

Safety evaluation = type: in vivo, human; settings: for subjects who experienced AEs: six subjects
Summary of the method: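 Subjects were housed from Day −1 to Day 3 of each crossover period. Each period included serum chemistry, hematology, urinalysis, vital signs and 12-lead ECG. Adverse events were monitored through the treatment phase and at follow-up 7–14 days after the last dose.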

[3] = in the absence of added supplement; cited from earlier work
[4] = Maalox 2 hours after dolutegravir administration
[5] = concurrent administration of Maximum Strength Maalox, fasted
[6] = Dolutegravir 2 h prior + CC, fasted vs. dolutegravir alone
[7] = Dolutegravir 2 h prior + FF, fasted vs. dolutegravir alone
[8] = Dolutegravir + CC, fasted vs. dolutegravir alone
[9] = Dolutegravir + CC, fed vs. dolutegravir + CC
[10] = Dolutegravir + CC, fed vs. dolutegravir alone
[11] = Dolutegravir + FF, fasted vs. dolutegravir alone
[12] = Dolutegravir + FF, fed vs. dolutegravir + FF
[13] = Dolutegravir + FF, fed vs. dolutegravir alone
[14] = co-administered with calcium carbonate 1,200 mg
[15] = co-administered with ferrous fumarate 324 mg

## C[C@@H]1CCO[C@H]2Cn3cc(C(=O)NCc4ccc(F)cc4F)c(=O)c(O)c3C(=O)N12 [Dolutegravir]
[1]; [4]
  decrease of dolutegravir mean AUC: 26%
  decrease of dolutegravir mean C24: 30%
  decrease of dolutegravir mean Cmax: 18%
[1]; clinical study in humans
  effect of omeprazole on dolutegravir exposure: no effect
[1]; [5]
  decrease of dolutegravir mean AUC: 74%
  decrease of dolutegravir mean C24: 74%
  decrease of dolutegravir mean Cmax: 72%
[2]; [6]
  AUC(0–∞), ratio of geometric least-squares means (90% confidence interval): 0.94 (0.72, 1.23)
  C24, ratio of geometric least-squares means (90% confidence interval): 0.90 (0.68, 1.19)
  Cmax, ratio of geometric least-squares means (90% confidence interval): 1.00 (0.78, 1.29)
[2]; [7]
  AUC(0–∞), ratio of geometric least-squares means (90% confidence interval): 0.95 (0.77, 1.15)
  C24, ratio of geometric least-squares means (90% confidence interval): 0.92 (0.74, 1.13)
  Cmax, ratio of geometric least-squares means (90% confidence interval): 0.99 (0.81, 1.21)
[2]; [8]
  AUC(0–∞), ratio of geometric least-squares means (90% confidence interval): 0.61 (0.47, 0.80)
  C24, ratio of geometric least-squares means (90% confidence interval): 0.61 (0.47, 0.80)
  Cmax, ratio of geometric least-squares means (90% confidence interval): 0.63 (0.50, 0.81)
[2]; [9]
  AUC(0–∞), ratio of geometric least-squares means (90% confidence interval): 1.78 (1.36, 2.33)
  C24, ratio of geometric least-squares means (90% confidence interval): 1.76 (1.33, 2.33)
  Cmax, ratio of geometric least-squares means (90% confidence interval): 1.70 (1.32, 2.18)
[2]; [10]
  AUC(0–∞), ratio of geometric least-squares means (90% confidence interval): 1.09 (0.84, 1.43)
  C24, ratio of geometric least-squares means (90% confidence interval): 1.08 (0.81, 1.42)
  Cmax, ratio of geometric least-squares means (90% confidence interval): 1.07 (0.83, 1.38)
[2]; [11]
  AUC(0–∞), ratio of geometric least-squares means (90% confidence interval): 0.46 (0.38, 0.56)
  C24, ratio of geometric least-squares means (90% confidence interval): 0.44 (0.36, 0.54)
  Cmax, ratio of geometric least-squares means (90% confidence interval): 0.43 (0.35, 0.52)
[2]; [12]
  AUC(0–∞), ratio of geometric least-squares means (90% confidence interval): 2.14 (1.76, 2.61)
  C24, ratio of geometric least-squares means (90% confidence interval): 2.28 (1.85, 2.81)
  Cmax, ratio of geometric least-squares means (90% confidence interval): 2.41 (1.97, 2.94)
[2]; [13]
  AUC(0–∞), ratio of geometric least-squares means (90% confidence interval): 0.98 (0.81, 1.20)
  C24, ratio of geometric least-squares means (90% confidence interval): 1.00 (0.81, 1.23)
  Cmax, ratio of geometric least-squares means (90% confidence interval): 1.03 (0.84, 1.26)
[2]; [14]
  reduction of plasma dolutegravir AUC(0–∞): 39%
  reduction of plasma dolutegravir C24: 39%
  reduction of plasma dolutegravir Cmax: 37%
[2]; [15]
  reduction of plasma dolutegravir AUC(0–∞): 54%
  reduction of plasma dolutegravir C24: 56%
  reduction of plasma dolutegravir Cmax: 57%
[2]; dolutegravir fasted 2 hours prior to calcium carbonate or ferrous fumarate
  plasma exposures, dose separation: counteracted the effect
[2]; dolutegravir with calcium carbonate or ferrous fumarate, fed (moderate-fat meal)
  plasma exposures, co-administration with supplement and a meal: counteracted the effect
[2]; dolutegravir 50 mg + calcium carbonate 1,200 mg, fed (moderate-fat meal), n = 11
  Tmax: 3 h
[2]; dolutegravir 50 mg + ferrous fumarate 324 mg, fed (moderate-fat meal), n = 10
  Tmax: 3.5 h
[2]; in the presence of calcium carbonate
  increase of dolutegravir AUC by a moderate-fat meal: 78%
[2]; in the presence of ferrous fumarate
  increase of dolutegravir AUC by a moderate-fat meal: 114%
[2]; with calcium carbonate or ferrous fumarate
  effect of co-administration on tmax of dolutegravir: no effect
Safety evaluation; Cohort 1 (calcium carbonate)
  subjects who experienced AEs: 50%
Safety evaluation; Cohort 2 (ferrous fumarate)
  subjects who experienced AEs: 50%
Safety evaluation; both cohorts
  severity of all adverse events: Grade 1
Safety evaluation; human, in vivo
  changes in mean or median hematology or clinical chemistry values: No consistent, treatment-related, or clinically significant changes
  changes in vital signs or ECGs: No clinically significant changes
[3]
  increase of dolutegravir AUC by a moderate-fat meal: 41%
